Screens: PubChem, The Scripps Research Institute Molecular Screening Center
OXTR potentiate = potentiates the human oxytocin receptor response; P30559; CHO-OTR cells, Fluo-8 calcium fluorescence, potentiator mode; 0% = oxytocin EC15, 100% = EC100; activation, % at 3 µM; 0.061% of 320,000 active;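 active = activation above that plate's cutoff, the mean activation of tested compounds plus 3 SD, cut at about 6.6% in these data, passing the limit was not always enough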;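 also: 100% uses oxytocin at 75 nM as the full agonist control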
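Assay system: CHO cell line stably expressing human OTR | Also added: Oxytocin at about EC15, sub-maximal agonist stimulus | Times: Compound 6 min at room temperature before oxytocin, 100 s read | Measured by: Fluo-8 intracellular calcium fluorescence, ex 470-495, em 515-575 nm | Controls: EC15 oxytocin alone as 0%, 75 nM oxytocin as 100%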
TAAR1 antag = antagonists of human TAAR1. CHO RD-HGA16 TAAR1, Fluo-8 calcium fluorescence, antagonist. Q96RJ0. AID 624466. inhibition, % at 3 µM. 1.5% of 360,000 active;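 active = inhibition above a per-plate cutoff, the mean inhibition of test compounds on that plate plus 3 SD, cut at about 49% in these data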;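 also: 0% = DMSO plus EC80 beta-PEA response and 100% = DMSO alone without agonist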
Target sequence (Q96RJ0 whole entry, looked up): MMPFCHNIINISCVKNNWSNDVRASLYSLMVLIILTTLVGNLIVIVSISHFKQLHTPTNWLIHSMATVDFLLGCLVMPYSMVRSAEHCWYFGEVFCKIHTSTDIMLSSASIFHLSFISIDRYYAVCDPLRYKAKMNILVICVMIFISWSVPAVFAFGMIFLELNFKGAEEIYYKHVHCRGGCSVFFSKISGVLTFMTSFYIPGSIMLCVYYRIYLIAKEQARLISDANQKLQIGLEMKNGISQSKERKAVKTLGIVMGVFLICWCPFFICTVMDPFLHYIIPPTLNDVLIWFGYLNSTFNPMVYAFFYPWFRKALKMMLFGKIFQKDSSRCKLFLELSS
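System: CHO RD-HGA16 cells bearing hTAAR1. Reagent: EC80 β-phenethylamine stimulus. Schedule: seeding 17-24 h prior, 75-min 37 °C, 30-min RT dye loading. Signal: Fluo-8 intracellular calcium dye fluorescence, real-time kinetic reads. Read-out: % inhibition from peak post-agonist over basal fluorescence ratio. Benchmarks: vehicle wells and EC80 agonist wells. Replicates: n of 1.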
TAAR1 ag = human TAAR1 agonism. CHO RD-HGA16 TAAR1, Fluo-8 calcium fluorescence; vehicle wells 0%, saturating PEA agonist 100%. activation, % at 3 µM. 0.99% of 360,000 active;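 active = activation above the mean activation of all test compounds in the run plus 3 SD, cut at about 38% in these data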
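System: CHO-derived RD-HGA16 cells with stable Gα16 and human TAAR1. Times: 17-24 h plating, Fluo-8 75 min 37 °C, 30 min RT. Measured by: calcium-sensitive Fluo-8 signal, excitation 470-495, emission 515-575 nm. Read-out basis: % activation relative to PEA EC100 response. Control set: DMSO and PEA EC100. Repeats: no replicates (n 1).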
V1aR counter = activates human V1a receptor in oxytocin agonist counter-screen; CHO-V1R cells, Fluo-8 calcium fluorescence, agonist mode; 0% DMSO, 100% 3 nM vasopressin; 0.25% of 320,000 active; activation, % at 3 µM;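 active = activation above the mean activation of all tested compounds plus 3 SD, per screening run, cut at about 20% in these data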;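 also: signal is peak over basal fluorescence ratio across a 100 second FLIPR read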
OXTR ag = human OXTR agonism; 0.32% of 320,000 active; AID 2435; CHO-OTR cells, Fluo-8 calcium fluorescence; normalized: DMSO 0%, oxytocin 100%; activation, % at 3 µM;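 active = activation above the mean of all tested compounds plus 3 SD, cutoff set per screening run, cut at about 20% in these data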;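 also: peak over basal fluorescence ratio from a 100 s FLIPR kinetic read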
TAAR1 ag conf = human TAAR1 agonism, confirmed | shares compounds with TAAR1 ag | CHO RD-HGA16 TAAR1, Fluo-8 calcium fluorescence; scaled: DMSO 0%, maximal phenethylamine 100% | activation, % at 3 µM | 82% of 2,400 active;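 active = activation above a cutoff set at the run's mean compound activation plus 3 SD, cut at about 39% in these data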
Ga16 nonsel ag = nonselective agonism, TAAR1 counter-screen; activation, % at 3 µM; AID 651787; 50% of 2,400 active; shares compounds with TAAR1 ag; CHO-Ga16 parental, Fluo-8 calcium fluorescence; normalized to maximal ATP response, DMSO zero;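 active = activation above the run cutoff, the mean activation over all tested wells plus 3 SD, cut at about 12% in these data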;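 also: 0% = DMSO wells and 100% = maximal ATP response on the peak over basal ratio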
TAAR1 desensitize = counter-screen for human TAAR1 agonists: agonists that desensitize TAAR1; shares compounds with TAAR1 ag; CHO RD-HGA16 hTAAR1, Fluo-8 calcium, beta-PEA response inhibition; inhibition, % at 3 µM; 46% of 2,400 active;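 active = inhibition above the run cutoff, the mean inhibition of all test compounds plus 3 SD, cut at about 49% in these data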;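 also: beta-PEA stimulus applied at its EC80; loss of beta-PEA calcium signal after compound pretreatment read as receptor desensitization; 0% = DMSO with beta-PEA at EC80 and 100% = DMSO alone without agonist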
Ga16 antag count = counter-screen for TAAR1 agonists: nonselective Ga16 antagonists; 39% of 2,400 active; shares compounds with TAAR1 ag; inhibition, % at 3 µM; CHO-Ga16 ATP-induced calcium, Fluo-8 fluorescence;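 active = inhibition above the plate's mean compound inhibition plus 3 SD, computed per plate, cut at about 22% in these data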;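 also: 0% = EC80 ATP with DMSO and 100% = DMSO wells without ATP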
An asterisk follows results filed as active; · = no result given. A selection: hits, their analogues and other compounds. The true share with any hit is near 2.3%.

SMILES	OXTR potentiate	TAAR1 antag	TAAR1 ag	V1aR counter	OXTR ag	TAAR1 ag conf	Ga16 nonsel ag	TAAR1 desensitize	Ga16 antag count
COc1cccc(C(=O)NCCS(=O)(=O)NC(C)CCc2ccccc2)c1 (centres undefined)	-14	-2	1	-1	-1	·	·	·	·
Nc1cc(=O)[nH]c(SCC(=O)N2CCc3ccccc3C2)n1	-14	75*	80*	1	0	89*	5	43	7
O=C(CSc1nc2c(oc3ccccc32)c(=O)n1CC1CCCO1)NCc1ccc(F)cc1 (centres undefined)	·	14	5	·	·	·	·	·	·
COC(=O)c1sccc1S(=O)(=O)Nc1ccc(C(O)(C(F)(F)F)C(F)(F)F)cc1	·	103*	169*	·	·	142*	113*	103*	84*
CC(=O)c1c(C)[nH]c(C(=O)NCCc2cccc(C)c2)c1C	-6	-5	52*	2	5	26	7	13	19
Cc1c(Cl)cccc1Nc1nc(NCCO)c2ccccc2n1	-12	37	49*	3	6	83*	5	84*	6
S=C(NCc1ccccc1)NCc1ccc(CNC(=S)NCc2ccccc2)cc1	-5	65*	56*	11	4	51*	20*	63*	47*
CN1C(=O)NC(c2ccccc2)C2=C1CN(CCc1ccccc1)C2=O (centres undefined)	6	19	58*	0	0	72*	2	54*	11
CC(C)Sc1cc(N2CCOCC2)nc(-c2ccc(Cl)cc2)n1	2	-21	13	1	2	·	·	·	·
NS(=O)(=O)c1ccc(NC(=O)CN2CCc3ccccc3C2)cc1	-8	0	20	0	1	·	·	·	·
Nc1ccc2c3c(cccc13)C(=O)N(c1ccccc1)C2=O	·	85*	403*	·	·	176*	147*	53*	50*
CN(CCNC(=O)c1cn(C)c2ccc(S(=O)(=O)N(C)C)cc2c1=O)CCc1ccccc1	-4	-17	44*	0	0	55*	1	5	-8
O=C(c1cccc(S(=O)(=O)Nc2ccccc2F)c1)N1CCN(c2ccccc2F)CC1	-5	8	5	2	-1	·	·	·	·
Cn1c(=O)cc(Nc2ccccc2)[nH]c1=O	-6	-8	18	0	0	·	·	·	·
CCOP(=O)(c1ccccc1)c1nc(-c2ccccc2Cl)oc1N1CCCCC1 (centres undefined)	-10	-13	48*	-1	-1	34	7	-20	-3
S=C(SCc1c(Cl)cccc1Cl)N1CCSCC1	·	-22	0	·	·	·	·	·	·
COc1ccc(NC(=O)CSc2nnc(-c3ccccn3)n2N)cc1Cl	-1	22	44*	0	0	61*	2	24	4
C/C(=C\C=C(C#N)C#N)c1cc(C#N)c(N)o1	·	37	99*	·	·	30	33*	27	25*
Cc1c(CNCCc2ccccc2Cl)c(C(=O)O)c(C)n1-c1ccccc1	-9	65*	90*	0	0	92*	25*	74*	6
CCc1c(-c2ccccc2)ncn1CCc1ccccc1OC	·	-6	11	·	·	·	·	·	·
COC(=O)C1=C(C)N(Cc2ccccc2C(F)(F)F)C(=NCc2ccc(OC)cc2)NC1c1ccc(Cl)cc1 (centres undefined)	·	17	10	·	·	·	·	·	·
COc1ccccc1NC(=O)Cc1csc(NC(=S)Nc2ccc(C)cc2)n1	-22	27	11	3	3	·	·	·	·
COc1ccc(-c2cc(C(=O)N3CCN(c4ccccc4)CC3)c3ccccc3n2)cc1	-1	48	12	0	-1	·	·	·	·
COc1cc(CNC2CCCC2)cc(Cl)c1OCc1ccc(F)cc1	-11	-2	23	11	13	·	·	·	·
COc1cccc(NC(=O)C(=O)NCC(c2ccco2)N2CCc3ccccc3C2)c1 (centres undefined)	-4	-21	11	0	1	·	·	·	·
SMILES	OXTR potentiate	TAAR1 antag	TAAR1 ag	V1aR counter	OXTR ag	TAAR1 ag conf	Ga16 nonsel ag	TAAR1 desensitize	Ga16 antag count
CN(C)C(CNC(=O)c1sc2ccccc2c1Cl)c1ccco1 (centres undefined)	·	-12	2	·	·	·	·	·	·
CC(C)C(=O)NC(=S)Nc1ccc(S(=O)(=O)Nc2ccccc2)cc1	-9	17	23	11	5	·	·	·	·
Cn1c(=O)cc(Nc2ccc(Cl)cc2)[nH]c1=O	-17	8	48*	0	-1	67*	0	44	13
CC(=O)c1ccc(N2CCN(C(=O)CCCn3c(=O)[nH]c4ccsc4c3=O)CC2)cc1	-6	17	2	1	1	·	·	·	·
O=C(Nc1nc2c(Cl)ccc(Cl)c2s1)c1ccco1	-8	70*	114*	1	8	107*	89*	92*	62*
CC(=O)NCCNc1nc(NCc2ccccc2)nc2ccsc12	·	92*	91*	·	·	109*	23*	101*	53*
Cc1ccc(S(=O)(=O)CCC(=O)OCC(=O)Nc2cc(F)ccc2C)cc1	3	-13	-1	-1	0	·	·	·	·
NC(N)=N/N=C(\N=Nc1ccccc1)c1ccc(Cl)cc1	·	28	49*	·	·	76*	38*	77*	50*
CCOc1ccc(/C=N/NC(=O)c2nnn(-c3nonc3N)c2-c2cccs2)cc1	-11	70*	125*	22*	35*	120*	91*	76*	46*
CC(C)Cc1ccc(C(C)C(=O)Nc2nccs2)cc1 (centres undefined)	-14	74*	105*	29*	32*	103*	50*	81*	50*
COc1cc(/C=N/n2cnnc2)ccc1OC(=O)c1cccnc1	-13	-4	5	-1	-1	·	·	·	·
O=C(COc1ccccc1)NNc1c2ccccc2nc2ccccc12	-19	45	11	2	-1	·	·	·	·
Cc1nc(C(=O)N2CCC(C)(C(=O)NS(=O)(=O)C3CC3)C2)c(C)o1 (centres undefined)	·	-19	1	·	·	·	·	·	·
O=c1oc2ccccc2c(NCc2ccccc2F)c1[N+](=O)[O-]	4	0	5	4	1	·	·	·	·
